Four compounds from ChEMBL document CHEMBL4145586, “Hinduchelins A-D, Noncytotoxic Catechol Derivatives from Streptoalloteichus hindustanus” (J Nat Prod, 2018) can be followed below.

One data set has as its system A549. Put plainly: Cytotoxicity against human A549 cells assessed as effect on cell viability at 50 uM after 48 hrs by MTT assay. The data set is classed as cell-based. The conditions noted are these: a549, 48 h.
The next data set deals with MCF7. Briefly: Cytotoxicity against human MCF7 cells assessed as effect on cell viability at 50 uM after 48 hrs by MTT assay. It counts as cell-based. As to conditions: mcf7, 48 h. A general note: Tetrazolium assays rely on reduction of a dye to a coloured formazan, in cell work by metabolically active cells.
The test system of a further data set is SW480. Put plainly: Cytotoxicity against human SW480 cells assessed as effect on cell viability at 50 uM after 48 hrs by MTT assay. It counts as cell-based. As to conditions: sw480, 48 h.
For the next data set, the system named is SMMC-7721. Briefly: Cytotoxicity against human SMMC7721 cells assessed as effect on cell viability at 50 uM after 48 hrs by MTT assay. It counts as cell-based. The conditions noted are these: smmc-7721, 48 h.
The test system of the next data set is HL-60. Put plainly: Cytotoxicity against human HL60 cells assessed as effect on cell viability at 50 uM after 48 hrs by MTT assay. The data set is classed as cell-based. The conditions noted are these: hl-60, 48 h.
Data set [1] in a line: Metal chelating activity assessed as iron-compound complex formation by measuring increase in pyoverdine production in Pseudomonas aeruginosa PAO1 at 50 uM by fluorescence assay. The essentials: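 PAO1 grown overnight in LB broth at 37 °C with shaking, then diluted to OD600 0.02 in ABTGC medium. Pyoverdine fluorescence was read on a plate reader, normalized to OD600 and reported as relative fluorescence units.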

The source made the active and inactive calls. The rule behind the calls is not given here.

On to `COc1cccc(-c2nc(C(=O)NCCc3ccccc3O)c(C)o2)c1OC`, for which the Activity result with A549, with MCF7, with SW480, in the data set on SMMC-7721 and in the data set on HL-60 was “Non-Toxic” throughout.
As to `COc1cccc(-c2nc(C(=O)NC[C@@H](O)c3ccccc3)c(C)o2)c1OC`, the Activity entry in the data set on A549, in the data set on MCF7, in the data set on SW480, in the data set with SMMC-7721 and in the data set with HL-60 was “Non-Toxic” in each case.
`COc1cccc(-c2nc(C(=O)NCCc3ccccc3O)c(C)o2)c1O`: the Activity entry in the data set with A549, in the data set on MCF7, in the data set on SW480, in the data set with SMMC-7721 and with HL-60 was “Non-Toxic” in each case.
With `COc1cccc(-c2nc(C(=O)NCCc3ccccc3)c(C)o2)c1O`, the Activity result with A549, with MCF7, with SW480, in the data set with SMMC-7721 and in the data set on HL-60 was “Non-Toxic” in each case. Further, the outcome in data set [1] was Active.
